From ChEMBL document CHEMBL1649261, “Pharmacodynamic profile of tigecycline against methicillin-resistant Staphylococcus aureus in an experimental pneumonia model” (Antimicrob Agents Chemother, 2009)
Values after ≈ are worked out from the molar mass of the structure shown.

Tests used:
[1] = Half life in BALB/c mouse infected with Staphylococcus aureus at 12.5 mg/kg, sc administered as single dose; type: ADME, organism-based; parameters: dose 12.5 mg/kg, route subcutaneous; conditions: in vivo
Summary of the method: (§1)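 Neutropenic BALB/c mice (cyclophosphamide ip 250 and 100 mg/kg, days −4 and −1) with S. aureus pneumonia from oral instillation of 0.05 ml of a 3% mucin suspension received a single 0.2-ml sc dose in normal saline. Serum was taken at 0.25, 0.5, 1, 1.5, 2, 4, 6 and 8 h, six mice per time point. Drug was measured by validated HPLC.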

[2] = Ratio of fAUC to MIC in community-acquired methicillin-resistant Staphylococcus aureus 156-infected BALB/c mouse at bacteriostatic concentration; type: functional
Summary of the method: (§2)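 Neutropenic BALB/c mice (cyclophosphamide 250 and 100 mg/kg i.p., 4 and 1 days before infection) were infected by oral inhalation of 0.05 ml inoculum in 3% mucin under isoflurane. Subcutaneous tigecycline (1.56–150 mg/kg/day, single or 2–3 divided doses, saline vehicle) was started 6 h post-infection. At 24 h lungs were homogenized and plated; change in log10 CFU was taken versus 0-h controls.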

[3] = Ratio of fAUC to MIC in methicillin-susceptible Staphylococcus aureus ATCC 29213-infected BALB/c mouse at bacteriostatic concentration; type: functional
Summary of the method: (§3)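 Mice were neutropenic and infected by lung instillation with ATCC 29213, with the MIC set by CLSI broth microdilution in triplicate. Sc treatment started 6 h post-inoculation at 1.56–150 mg/kg/day, given as one, two or three doses. Lung CFU at 24 h were compared with 0-h controls. Change in log10 CFU was fitted against protein-binding-corrected fAUC/MIC with a sigmoid Emax model.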

[4] = Ratio of fAUC to MIC in hospital-acquired methicillin-resistant Staphylococcus aureus 56-infected BALB/c mouse at 80% maximal effective concentration; type: functional; summary of the method: as §2
[5] = Ratio of fAUC to MIC in hospital-acquired methicillin-resistant Staphylococcus aureus 152-infected BALB/c mouse at 80% maximal effective concentration; type: functional; summary of the method: as §2
[6] = Ratio of fAUC to MIC in methicillin-susceptible Staphylococcus aureus ATCC 29213-infected BALB/c mouse at […] maximal effective concentration; type: functional; summary of the method: as §3
Staphylococcus aureus [7] = assay: Antibacterial activity against community-acquired methicillin-resistant Staphylococcus aureus 147 by microdilution method; type: functional
Summary of the method: (§4)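 Tigecycline MIC measured in triplicate by broth microdilution following CLSI guidelines. Isolates were stored at −80°C in skim milk and subcultured twice on blood agar before testing.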

[8] = Ratio of fAUC to MIC in hospital-acquired methicillin-resistant Staphylococcus aureus 152-infected BALB/c mouse at bacteriostatic concentration; type: functional
Summary of the method: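 Neutropenic BALB/c mice (cyclophosphamide ip 250 and 100 mg/kg, 4 days and 1 day pre-inoculation), isoflurane-anaesthetised, inoculated via the mouth with 0.05 ml of 3.0 × 10^8 CFU/ml in 3% mucin. SC tigecycline in saline, 1.56–150 mg/kg/day single or 2–3 divided doses from 6 h. Whole-lung CFU at 24 h versus 0-h controls; sigmoid Emax fit of Δlog10 CFU against fAUC/MIC gives stasis value.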

[9] = Ratio of fAUC (0 to 8 hrs) in epithelial lining fluid to plasma of Staphylococcus aureus-infected BALB/c mouse at 25 mg/kg, sc administered as single dose; type: ADME, organism-based; parameters: dose 25 mg/kg, route subcutaneous
Summary of the method: (§5)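 Neutropenic BALB/c mice (cyclophosphamide ip 250 and 100 mg/kg, 4 d and 1 d pre-inoculation) infected orally with S. aureus in 3% mucin. Single 0.2-ml sc dose in normal saline; six mice per time point. Serum sampled 0.25–8 h, BAL at 0.25, 1, 4, 8 h; HPLC; ELF by urea correction. Trapezoidal AUC0-8; serum corrected for ultrafiltration protein binding, BAL drug assumed free.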

Staphylococcus aureus [10] = assay: Antibacterial activity against community-acquired methicillin-resistant Staphylococcus aureus 156 by microdilution method; type: functional; summary of the method: as §4
[11] = Ratio of fAUC (0 to 8 hrs) in epithelial lining fluid to plasma of Staphylococcus aureus-infected BALB/c mouse at 12.5 mg/kg, sc administered as single dose; type: ADME, organism-based; parameters: dose 12.5 mg/kg, route subcutaneous; summary of the method: as §5
Staphylococcus aureus [12] = assay: Antibacterial activity against methicillin-susceptible Staphylococcus aureus ATCC 29213 by microdilution method; type: functional; summary of the method: as §4
[13] = Tmax in BALB/c mouse infected with Staphylococcus aureus at 25 mg/kg, sc administered as single dose; type: ADME, organism-based; parameters: dose 25 mg/kg, route subcutaneous; conditions: in vivo; summary of the method: as §1
[14] = Tmax in BALB/c mouse infected with Staphylococcus aureus at 50 mg/kg, sc administered as single dose; type: ADME, organism-based; parameters: dose 50 mg/kg, route subcutaneous; conditions: in vivo; summary of the method: as §1
[15] = Half life in BALB/c mouse infected with Staphylococcus aureus at 50 mg/kg, sc administered as single dose; type: ADME, organism-based; parameters: dose 50 mg/kg, route subcutaneous; conditions: in vivo; summary of the method: as §1
[16] = Cmax in BALB/c mouse infected with Staphylococcus aureus at 25 mg/kg, sc administered as single dose; type: ADME, organism-based; parameters: dose 25 mg/kg, route subcutaneous; conditions: in vivo; summary of the method: as §1
[17] = Ratio of fAUC to MIC in community-acquired methicillin-resistant Staphylococcus aureus 147-infected BALB/c mouse at 80% maximal effective concentration; type: functional; summary of the method: as §2
[18] = Ratio of fAUC to MIC in community-acquired methicillin-resistant Staphylococcus aureus 147-infected BALB/c mouse at […] maximal effective concentration; type: functional; summary of the method: as §2
[19] = Ratio of fAUC (0 to 8 hrs) in epithelial lining fluid to plasma of Staphylococcus aureus-infected BALB/c mouse at 50 mg/kg, sc administered as single dose; type: ADME, organism-based; parameters: dose 50 mg/kg, route subcutaneous; summary of the method: as §5
[20] = Ratio of fAUC to MIC in hospital-acquired methicillin-resistant Staphylococcus aureus 56-infected BALB/c mouse at […] maximal effective concentration; type: functional; summary of the method: as §2
[21] = Ratio of fAUC to MIC in community-acquired methicillin-resistant Staphylococcus aureus 156-infected BALB/c mouse at […] maximal effective concentration; type: functional; summary of the method: as §2
[22] = Ratio of fAUC to MIC in methicillin-susceptible Staphylococcus aureus ATCC 29213-infected BALB/c mouse at 80% maximal effective concentration; type: functional; summary of the method: as §3
[23] = Cmax in BALB/c mouse infected with Staphylococcus aureus at 6.25 mg/kg, sc administered as single dose; type: ADME, organism-based; parameters: dose 6.25 mg/kg, route subcutaneous; conditions: in vivo; summary of the method: as §1
[24] = Ratio of fAUC to MIC in community-acquired methicillin-resistant Staphylococcus aureus 147-infected BALB/c mouse at bacteriostatic concentration; type: functional; summary of the method: as §2
[25] = Ratio of fAUC to MIC in community-acquired methicillin-resistant Staphylococcus aureus 144-infected BALB/c mouse at 80% maximal effective concentration; type: functional; summary of the method: as §2
Staphylococcus aureus [26] = assay: Antibacterial activity against community-acquired methicillin-resistant Staphylococcus aureus 144 by microdilution method; type: functional; summary of the method: as §4
[27] = AUC (0 to 24 hrs) in BALB/c mouse infected with Staphylococcus aureus at 25 mg/kg, sc administered as single dose; type: ADME, organism-based; parameters: time < 24 hr, dose 25 mg/kg, route subcutaneous; conditions: plasma; summary of the method: as §1

CN(C)c1cc(NC(=O)CNC(C)(C)C)c(O)c2c1C[C@H]1C[C@H]3[C@H](N(C)C)C(O)=C(C(N)=O)C(=O)[C@@]3(O)C(O)=C1C2=O [TIGECYCLINE]
half-life [1]: 7.13 h
fAUC/MIC [2]: 4.18
fAUC/MIC [3]: 2.38
fAUC/MIC [4]: 2.11
fAUC/MIC [5]: 2.48
fAUC/MIC [6]: 2.33
MIC (Staphylococcus aureus [7]): 0.25 µg/mL (≈ 0.427 µM)
fAUC/MIC [8]: 1.51
Kp uu [9]: 15.1
MIC (Staphylococcus aureus [10]): 0.125 µg/mL (≈ 0.213 µM)
Kp uu [11]: 7.02
MIC (Staphylococcus aureus [12]): 0.25 µg/mL (≈ 0.427 µM)
Tmax [13]: 0.74 h
Tmax [14]: 0.35 h
half-life [15]: 11.5 h
Cmax [16]: 5990 ng/mL
fAUC/MIC [17]: 3.12
fAUC/MIC [18]: 0.69
Kp uu [19]: 23.9
fAUC/MIC [20]: 0.38
fAUC/MIC [21]: 3.91
fAUC/MIC [22]: 2.68
Cmax [23]: 1570 ng/mL
fAUC/MIC [24]: 0.41
fAUC/MIC [25]: 2.64
MIC (Staphylococcus aureus [26]): 0.25 µg/mL (≈ 0.427 µM)
AUC(0-t) at 24 h [27]: 37500 ng·h/mL
